The source made the active and inactive calls.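 The calls were made as follows: active = compounds cutting labeled HDL uptake fluorescence whose fitted AC50 is within ten times their top tested dose; inconclusive = flat fit with 30 to 70% inhibition, or poor fit; inactive = the rest.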
target: Scavenger receptor class B member 1 (Mus musculus) (UniProt Q61009); assay: mSR-BI lipid transfer inhibition in CHO cells – ldlA[mSR-BI] CHO cells, fluorescence, dry powder, set 6, dose response (AID 588828); conditions: DiI-HDL uptake fluorescence, 3 h
Sequence (Q61009 whole entry, looked up): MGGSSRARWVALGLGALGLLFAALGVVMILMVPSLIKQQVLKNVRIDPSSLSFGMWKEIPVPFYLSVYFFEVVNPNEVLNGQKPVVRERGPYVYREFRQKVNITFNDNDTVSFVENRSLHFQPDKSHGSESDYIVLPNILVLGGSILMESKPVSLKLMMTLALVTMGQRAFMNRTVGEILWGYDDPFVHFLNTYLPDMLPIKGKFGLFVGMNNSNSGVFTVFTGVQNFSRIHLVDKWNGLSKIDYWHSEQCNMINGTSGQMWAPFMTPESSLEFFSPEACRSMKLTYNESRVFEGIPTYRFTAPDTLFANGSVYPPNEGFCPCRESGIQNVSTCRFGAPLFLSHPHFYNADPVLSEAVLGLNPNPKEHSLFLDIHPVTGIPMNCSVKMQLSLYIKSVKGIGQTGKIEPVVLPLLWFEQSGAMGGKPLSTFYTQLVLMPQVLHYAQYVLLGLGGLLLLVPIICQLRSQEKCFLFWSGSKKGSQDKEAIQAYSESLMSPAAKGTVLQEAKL
Summary of the method: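 System: CHO ldlA cells overexpressing mSR-BI scavenger receptor. Reagent: DiI-HDL, 10 µg/mL. Dosing: compound concentration series. Times: overnight cell attachment, then 3 h compound and DiI-HDL exposure at 37 °C. Signal: fluorescence, bottom read, excitation 550 nm, emission 595 nm.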

| AC50 | Compound |
| --- | --- |
| 3.19 nM | COc1ccc(-c2cc(CC(=O)N(C3CCCCC3)C(C)C(=O)NC3CCCC3)no2)cc1OC (stereo unspecified) |
| 43.8 nM | C[C@@H]1CN([C@H](C)CO)C(=O)c2cc(NC(=O)Cc3cn(C)c4ccccc34)ccc2O[C@H]1CN(C)S(=O)(=O)c1ccc(Cl)cc1 |
| 614 nM | CC(=O)N1CCc2cc(-c3nc(NC(=O)c4cccc(OC(F)(F)F)c4)sc3C)ccc21 |
| > 22000 nM (inactive) | C[C@@H]1CN([C@@H](C)CO)C(=O)Cc2cc(NC(=O)Nc3ccc(C(F)(F)F)cc3)ccc2O[C@@H]1CN(C)S(=O)(=O)c1ccc(Cl)cc1 |
| 1.22 nM | C[C@H](C(=O)NC1CCCC1)N(C(=O)Cn1nnc(-c2ccc3c(c2)OCO3)n1)C1CCCCC1 |
| 14.2 nM | CCC(=O)N1CC(C)(C)c2cc(-c3csc(NC(=O)c4cc(OC)cc(OC)c4)n3)ccc21 |
| 568 nM | Cc1ccc2oc(-c3cccc(NC(=O)c4cc(-n5cnnc5)ccc4Cl)c3)nc2c1 |
| 6.3 nM | COc1cc(OC)cc(C(=O)Nc2nc(-c3ccc4c(c3)CCN4C(=O)CN(C)C)cs2)c1 |
| 3.66 nM | COCC(=O)N1CCc2cc(-c3csc(NC(=O)c4cc(OC)cc(OC)c4)n3)ccc21 |
| 0.927 nM | CCNC(=O)N1CCc2cc(-c3csc(NC(=O)c4cc(OC)cc(OC)c4)n3)ccc21 |
| 6.89 nM | COc1cc(OC)cc(C(=O)Nc2nc(-c3ccc4c(c3)CCN4C(=O)OC(C)(C)C)cs2)c1 |
| 287 nM | CCC(=O)N1CCc2cc(-c3csc(NC(=O)c4ccc(F)c(OC)c4)n3)ccc21 |
| 18.7 nM | CCCCCCC1CCC/C1=N\NC(N)=S (stereo unspecified) |
| 92.6 nM | CCC(=O)N1CCc2cc(-c3csc(NC(=O)c4cccc(OC)c4)n3)ccc21 |

same assay, conditions: DiI-HDL uptake fluorescence, 3 h, at 35 µM (top of the series)

| activity change, negative = inhibition | Compound |
| --- | --- |
| inactive | CC(C)(Sc1cc(C(C)(C)C)c(O)c(C(C)(C)C)c1)Sc1cc(C(C)(C)C)c(O)c(C(C)(C)C)c1 |
| inactive | COc1c(NC(=O)C(=O)c2ccc(OCCN3CCOCC3)c3ccccc23)cc(C(C)(C)C)cc1NS(C)(=O)=O |

From PubChem BioAssay AID588828 (Broad Institute, 2011)
